TAAR1 antagonist: antagonists of human TAAR1 | actives 1.5% (n = 360,000) | inhibition, % at 3 µM | CHO RD-HGA16 TAAR1, Fluo-8 calcium fluorescence, antagonist | Q96RJ0;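 active = inhibition above a per-plate cutoff, the mean inhibition of test compounds on that plate plus 3 SD, cut at about 49% in these data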;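 note: 0% = DMSO plus EC80 beta-PEA response and 100% = DMSO alone without agonist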
Target sequence (Q96RJ0 whole entry, looked up): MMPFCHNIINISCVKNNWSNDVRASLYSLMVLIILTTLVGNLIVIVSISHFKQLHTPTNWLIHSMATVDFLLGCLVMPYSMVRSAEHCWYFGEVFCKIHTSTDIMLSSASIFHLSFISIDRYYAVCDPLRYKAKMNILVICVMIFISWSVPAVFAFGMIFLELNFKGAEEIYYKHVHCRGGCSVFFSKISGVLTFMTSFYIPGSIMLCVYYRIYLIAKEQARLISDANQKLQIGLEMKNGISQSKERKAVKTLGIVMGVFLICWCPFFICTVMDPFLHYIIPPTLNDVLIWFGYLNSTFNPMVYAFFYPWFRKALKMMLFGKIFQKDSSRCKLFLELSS
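Material: CHO RD-HGA16 cells bearing hTAAR1; compound dosing: one-point dosing, 3 µM nominal final; schedule: dye loading 75 min at 37 °C, then 30 min room temperature; measured by: calcium fluorescence with Fluo-8; control set: vehicle and agonist controls; replication: n of 1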
CHO parental Ca: counter-screen: ATP calcium response change in parental CHO cells; inhibition, % at 5.6 µM; actives 0.63% (n = 330,000); parental CHO-K1, ATP-induced calcium, Fluo-8 fluorescence;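 active = inhibition above that plate's mean sample inhibition plus 3 SD, cut at about 26% in these data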;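 note: 0% = ATP-challenged DMSO wells and 100% = DMSO wells without ATP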
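Material – parental CHO cells · Reagent – ATP stimulus · Compound – single nominal dose of 5.6 µM per compound · Detection – Fluo-8 fluorescence · Read-out basis – percent inhibition of calcium signal · Controls – ATP-challenged DMSO wells low, unchallenged DMSO wells high · Repeats – no replicates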
TAAR1 agonist: human TAAR1 agonism. Q96RJ0. CHO RD-HGA16 TAAR1, Fluo-8 calcium fluorescence; vehicle wells 0%, saturating PEA agonist 100%. activation, % at 3 µM. actives 0.99% (n = 360,000). AID 624467;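 active = activation above the mean activation of all test compounds in the run plus 3 SD, cut at about 38% in these data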
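System: CHO RD-HGA16 cells carrying human TAAR1 plus Gα16; Incubation: 17-24 h seeding, 75 min 37 °C dye, 30 min RT; Measured by: Fluo-8 fluorescence, 5 s baseline then 140 s kinetic read; Control set: DMSO and PEA EC100; Replication: single well for each compound.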
GalR3 antagonist: human GalR3 antagonism; actives 0.44% (n = 360,000); HEK293 GalR3-CNG cAMP membrane potential fluorescence; galR3 body fused to GalR1 C-terminus; inhibition, % at 3 µM; O60755;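 active = inhibition above the screen-wide average plus 3 SD, cut at about 13% in these data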;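 note: forskolin and galanin both at EC90 stimulate the cells; cAMP rise reported by CNG channel membrane potential dye signal; 0% = forskolin plus galanin with DMSO and 100% = forskolin alone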
Target sequence (O60755 1-299 limits assumed): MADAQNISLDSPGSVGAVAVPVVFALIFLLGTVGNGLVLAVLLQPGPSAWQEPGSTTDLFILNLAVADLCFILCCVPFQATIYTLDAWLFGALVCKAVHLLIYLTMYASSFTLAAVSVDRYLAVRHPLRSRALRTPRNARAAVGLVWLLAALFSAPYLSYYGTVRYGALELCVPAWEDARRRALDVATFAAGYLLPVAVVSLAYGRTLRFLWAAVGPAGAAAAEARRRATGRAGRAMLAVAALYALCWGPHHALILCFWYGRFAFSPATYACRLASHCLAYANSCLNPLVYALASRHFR
OX1R antag-1: antagonists of human orexin 1 receptor (OX1R); O43613; inhibition, % at 6.6 µM; AID 485270; actives 1.8% (n = 330,000); OX1R-expressing cells, FRET antagonist read-out; in the data active = inhibition mostly above about 38%, no sharp cut-off; inactive = mostly below about 40%;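 note: 0% = agonist challenge alone and 100% = reference antagonist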
OX1R antag-2: blocks the human orexin 1 receptor | AID 434989 | inhibition, % at 5 µM | O43613 | CHO/OX1R cells, Fluo-8 calcium fluorescence, orexin A | actives 0.43% (n = 330,000);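 active = inhibition above its plate's threshold, mean inhibition of all tested compounds on the plate plus 3 SD, cut at about 37% in these data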;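 note: 0% = orexin A challenge wells and 100% = SB-334867-A antagonist wells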
* marks the source's active call; other numbers are inactive results; / = no result given. Shown are actives, neighbours in structure and some others; about 4.2% of the full set was active somewhere.

SMILES	TAAR1 antagonist	CHO parental Ca	TAAR1 agonist	GalR3 antagonist	OX1R antag-1	OX1R antag-2
CN(C)c1ccc(/C=C/C(=O)c2ccccc2O)cc1	30.4	37.8*	21.6	-3.8	19.5	14.1
COc1ccc(C(=O)OCC2CC(c3ccccc3)=NO2)cc1OC (stereo unspecified)	-8.1	-5.5	1.8	-3.5	3.1	-24.4
O=C(Nc1ccc2ccccc2n1)c1ccccc1Br	-23.2	-18.4	-3.5	-9.3	42.5*	-2.9
COc1ccc(CCNC(=O)C2C3CCC(C3)C2C(=O)O)cc1OC (stereo unspecified)	-15.9	-5.7	22.1	-7.7	9.3	-7.5
COC(=O)C(Cc1ccc(O)cc1)N1Cc2ccccc2C1=O (stereo unspecified)	18.1	-2.2	0.3	-7.5	4.5	-8.5
O=C1NC(c2ccccc2Cl)=N/C1=C/c1ccco1	-16.3	-4.0	0.7	-3.8	12.8	-3.7
O=C(c1ccc(COc2ccc(Cl)cc2)o1)N1CCN(Cc2ccc3c(c2)OCO3)CC1	52.5*	9.4	6.3	4.1	14.8	19.2
CCN1/C(=C/C=C/C=C/C=C/c2sc3ccccc3[n+]2CC)Sc2ccccc21	-8.8	1.2	-0.7	-13.3	0.2	-0.3
CCc1nnc(NC(=O)CSc2nnc(-c3ccoc3C)n2-c2ccc(C)cc2)s1	-3.8	-35.7	6.3	-1.2	8.1	-32.7
C=CCn1c(=O)n2ncnc2c2c3c(sc21)CCCC3	/	-7.7	/	/	13.3	-22.9
CCCCC(Nc1ncnc2ccccc12)C(=O)O (stereo unspecified)	-2.6	-7.2	5.1	0.9	7.0	-3.8
CCN(C(=O)CSc1nc2ccc(OC)cc2[nH]1)c1c(N)n(Cc2ccccc2)c(=O)[nH]c1=O	-8.0	-7.8	1.7	-1.1	22.8	-10.4
COc1ccc(C)cc1NC(=O)C1CCCCN1S(=O)(=O)c1ccccc1 (stereo unspecified)	2.6	-27.8	21.9	-2.0	65.9*	34.7
CCN(CC)c1ccc(/C=N/O)cc1	-3.3	9.7	-1.6	-2.7	2.4	-20.5
COc1ccc(NC(=O)C2CCCN2S(=O)(=O)c2cccc3nsnc23)c(OC)c1 (stereo unspecified)	/	-22.6	/	/	56.7*	-12.5
COc1ccc(OC)c(S(=O)(=O)NCc2nc3nc(C)cc(C)n3n2)c1	-23.6	-3.0	1.1	-1.9	-0.6	-2.3
CC1=Nc2ccccc2/C1=C/c1sc(=N)n(-c2nccs2)c1O	/	46.9*	/	/	41.2	64.4*
Cc1cc(NC(=O)/C=C/C(=O)N(CC(=O)NC2CCCC2)c2cccc3ccccc23)no1	-28.4	-22.5	7.0	-6.3	16.5	-22.5
O=[N+]([O-])c1ccc(S(=O)(=O)N2CCN(c3ccc(N4CCOCC4)nn3)CC2)cc1	-2.1	-7.4	0.7	1.2	45.7*	-9.1
COc1cc(NC(=O)c2ccc(S(=O)(=O)N(C)c3ccccc3)cc2)cc(OC)c1	51.0*	19.2	-0.1	-2.4	-2.6	18.2
Cc1cccc(Cn2cnc3c(nnn3Cc3ccc(F)cc3)c2=O)c1	26.5	-10.6	12.9	-6.8	11.6	-19.9
Cc1cccn2c(=O)c3cc(C(=O)NCC4CCCO4)c(=N)n(C4CCCC4)c3nc12 (stereo unspecified)	-11.8	-2.2	0.7	6.1	59.2*	-25.9
O=C1C(NS(=O)(=O)c2ccc(Br)cc2)=C(N2CCCCC2)C(=O)c2ccccc21	-23.4	-28.8	-4.0	-1.6	53.0*	-34.5
Oc1ccc2ccccc2c1CN1CCCC1	-7.7	-10.9	5.5	-4.4	19.1	-25.2
CSc1nccc(NC(=O)c2cccc(Br)c2)n1	7.8	-21.4	47.5*	-10.1	20.9	-29.4
SMILES	TAAR1 antagonist	CHO parental Ca	TAAR1 agonist	GalR3 antagonist	OX1R antag-1	OX1R antag-2
C(=N\Nc1nc2ccccc2s1)/c1ccccn1	2.1	6.1	6.0	-7.0	59.6*	-2.8
N#CCc1ccc(NC(=O)CSc2nnc(C3CC3)n2C2CC2)cc1	-9.3	-7.5	1.8	-4.6	7.1	-21.7
Clc1ccc(Cn2ncc3c(N4CCN(c5ccccc5)CC4)ncnc32)cc1	56.6*	/	12.3	-3.6	/	/
CCC1Sc2ccc(S(=O)(=O)Nc3ccc(OC)cc3)cc2NC1=O (stereo unspecified)	23.8	7.6	55.5*	-6.7	2.4	7.9
Cc1cccc(C)c1OCC(=O)Nn1c(COc2ccccc2)nc2ccccc2c1=O	51.1*	-8.6	6.5	0.5	12.6	-8.7
OCC(O)CNC(=S)NC1CCCCC1 (stereo unspecified)	-21.6	-5.3	11.5	1.0	11.2	-9.6
COCCN1C[C@@H](CO)O[C@@H](n2cnc3c(N4CCOCC4)ncnc32)C1	-17.6	/	2.5	-6.7	/	/
COc1ccc(C(=O)NCC(=O)N=Nc2c(O)n(C)c3ccccc23)cc1OC	-12.2	-23.4	4.1	5.9	56.7*	-7.3
COc1c(-c2ccc([N+](=O)[O-])cc2[N+](=O)[O-])c(=O)n(C)c(=O)n1C	0.3	-3.9	-1.3	-5.0	50.9*	-13.8
CC1CC(C)CN(C(=O)COC(=O)c2ccc([N+](=O)[O-])o2)C1 (stereo unspecified)	3.0	2.9	8.2	-4.2	24.9	-3.6
Cn1nnnc1SCC(=O)Nc1cc(C(F)(F)F)ccc1N1CCOCC1	-9.8	-15.4	-1.4	-3.9	11.9	-18.2
CCN1/C(=C/C=C/C=C/c2sc3ccccc3[n+]2CC)Sc2ccccc21	/	61.1*	/	/	38.0	51.8*
Cc1ccc(C)c(OCCn2cc(C(=O)O)c3ccccc32)c1	13.3	-7.1	2.7	-8.5	22.1	7.2
O=c1oc2ccccc2c(O)c1CN1CCCCC1	0.1	1.0	9.1	-2.7	68.0*	6.6
Cc1csc2ncnc(N3CCN(S(=O)(=O)c4cccc(C(F)(F)F)c4)CC3)c12	34.7	58.7*	2.8	-3.6	56.4*	20.4
CSc1nc(N)nc(SCC(=O)Nc2cccc(F)c2)c1C#N	39.9	62.4*	12.5	5.8	38.7	15.7
CN(CCO)c1cc(N(C)CCO)c([N+](=O)[O-])cc1[N+](=O)[O-]	-16.5	5.8	2.8	-1.7	17.1	-0.4
CC(=O)c1c(C)[nH]c(C(=O)OCC(=O)Nc2ccc3[nH]c(=O)[nH]c3c2)c1C	-4.8	-4.6	1.6	-2.8	-0.1	6.4
O=C(N/N=C/c1ccc(OCc2ccccc2)cc1)c1cccs1	7.7	-18.9	29.7	1.3	60.3*	8.0
CC(C)CN(C(=O)COC(=O)c1ccc([N+](=O)[O-])o1)C1CCS(=O)(=O)C1 (stereo unspecified)	-3.5	-4.8	5.9	-4.0	74.7*	-11.4
CCOC(=O)c1nnsc1C(OC)Oc1ccccc1 (stereo unspecified)	-21.0	/	2.0	-5.8	/	/
Cc1ccnc(NC(=O)CCC(=O)N(CC(=O)NCc2ccc(F)cc2)CC2CCCO2)c1 (stereo unspecified)	1.6	-14.0	-4.0	-9.9	20.0	-21.0
COc1ccc(NS(=O)(=O)c2cc(NC(=O)Cc3cccs3)ccc2C)cc1	-3.0	-8.3	1.0	-4.6	27.9	-11.7

Assay outcomes: PubChem BioAssay, The Scripps Research Institute Molecular Screening Center
